In ChEMBL document CHEMBL4152240, “Synthesis, cytotoxicity and structure-activity relationship of indolizinoquinolinedione derivatives as DNA topoisomerase IB catalytic inhibitors” (2018):
Calls of active or inactive are those of the source. The rule behind the calls is not given here.

Key:
[1] = molecular target: T1, Topoisomerase I (Bos taurus) (UniProt Q2HPH0); test: Inhibition of calf thymus TOP1-mediated relaxation of supercoiled pBR322 DNA at 25 uM after 30 mins by agarose gel electrophoresis relative to camptothecin
T1 sequence (whole entry): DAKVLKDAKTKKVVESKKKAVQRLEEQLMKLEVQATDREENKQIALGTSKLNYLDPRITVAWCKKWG
In short: (§1)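 0.5 µg supercoiled pBR322 in buffer (10 mM Tris-HCl pH 7.5, 50 mM KCl, 5 mM MgCl2, BSA, DTT) with 1 unit calf thymus TOP1, with or without compound (0.2-125 µM), 30 min at 37 C. Run on 0.8% agarose/TBE at 4.6 V/cm for 1.5 h, gel red stained. Activity graded in bands (e.g. +++ 81-120%). At least two independent repeats.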

[2] = molecular target: T1, Topoisomerase I (Bos taurus); test: Inhibition of calf thymus TOP1-mediated relaxation of supercoiled pBR322 DNA after 30 mins by agarose gel electrophoresis; in short: as §1
[3] = molecular target: T1, Topoisomerase I (Bos taurus); test: Inhibition of calf thymus TOP1-mediated relaxation of supercoiled pBR322 DNA at 125 uM after 30 mins by agarose gel electrophoresis relative to control; in short: as §1
DNA [4] = test: Induction of unwinding effect of Escherichia coli relaxed pBR322 DNA at 1 to 9 uM preincubated with DNA for 10 mins followed by excess calf thymus TOP1 addition and measured after 30 mins by agarose gel electrophoresis; assay type: nucleic-acid assay
In short: (§2)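 Compound (1, 3, 9 µM) preincubated with pBR322 DNA, supercoiled or relaxed, at room temperature for 10 min. Excess TOP1 then added and incubated 30 min at 37 C. Stopped with SDS/proteinase K. Ethidium bromide (0.3-1.2 mg/L) as positive control. Run on 0.8% agarose in TBE at 4.6 V/cm for 1.5 h, stained with gel red, UV visualized.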

DNA [5] = test: Induction of unwinding effect of Escherichia coli supercoiled pBR322 DNA at 1 to 9 uM preincubated with DNA for 10 mins followed by excess calf thymus TOP1 addition and measured after 30 mins by agarose gel electrophoresis; assay type: nucleic-acid assay; in short: as §2
HCT-116 [6] = test: Cytotoxicity against human HCT116 cells assessed as growth inhibition after 72 hrs by MTT assay; assay type: functional; settings: HCT-116, 72 h
In short: (§3)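 Five-dose MTT growth assay, compounds predissolved in DMSO, 72 h exposure at 37 C. Cells kept in RPMI-1640 or DMEM, 37 C, 5% CO2, passage 3-6. MTT (1 mg/mL in PBS) added for 4 h, formazan dissolved in DMSO, OD 570 nm. GI50 (50% growth inhibition) by nonlinear regression. Means ± SD, at least three repeats.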

CCRF-CEM = test: Cytotoxicity against human CCRF-CEM cells assessed as growth inhibition after 72 hrs by MTT assay; assay type: functional; in short: as §3
A549 = test: Cytotoxicity against human A549 cells assessed as growth inhibition after 72 hrs by MTT assay; assay type: functional; settings: A549, 72 h; in short: as §3
Huh-7 = test: Cytotoxicity against human HuH7 cells assessed as growth inhibition after 72 hrs by MTT assay; assay type: functional; settings: Huh-7, 72 h; in short: as §3
DU-145 = test: Cytotoxicity against human DU145 cells assessed as growth inhibition after 72 hrs by MTT assay; assay type: functional; settings: DU-145, 72 h; in short: as §3
MCF7 = test: Cytotoxicity against human MCF7 cells assessed as growth inhibition after 72 hrs by MTT assay; assay type: functional; settings: MCF7, 72 h
In short: (§4)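 MTT growth assay in drug-resistant sublines and parental lines. HCT116-siTop1 was made by transfecting HCT116 with shRNA vectors expressing TOP1 siRNA. MCF-7, HepG2 and their ADR-resistant lines were gifts. Five-dose DMSO-predissolved compounds for 72 h at 37 C, then MTT 4 h, DMSO solubilization, OD 570 nm. GI50 by nonlinear regression. At least three repeats.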

HepG2 = test: Cytotoxicity against human HepG2 cells assessed as growth inhibition after 72 hrs by MTT assay; assay type: functional; settings: HepG2, 72 h; in short: as §4
HCT-116 [7] = test: Cytotoxicity against human HCT116 cells expressing TOP1 siRNA assessed as growth inhibition after 72 hrs by MTT assay; assay type: functional; settings: HCT-116, 72 h; in short: as §4
[8] = Cytotoxicity against human RC0.1 cells assessed as growth inhibition after 72 hrs by MTT assay; assay type: functional
NCI/ADR-RES = test: Cytotoxicity against human MCF7/ADR cells assessed as growth inhibition after 72 hrs by MTT assay; assay type: functional; in short: as §4
[9] = Cytotoxicity against human HepG2/ADR cells assessed as growth inhibition after 72 hrs by MTT assay; assay type: functional; settings: HepG2, 72 h; in short: as §4
[10] = Resistance ratio of GI50 for human HCT116 cells expressing TOP1 siRNA to GI50 for human HCT116 cells; assay type: functional
In short: (§5)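 Resistance ratio: the GI50 in the resistant or TOP1-knockdown subline divided by the GI50 in the matching parental line.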

[11] = Resistance ratio of GI50 for human RC0.1 cells to GI50 for human DU145 cells; assay type: functional
[12] = Resistance ratio of GI50 for human MCF7/ADR cells to GI50 for human MCF7 cells; assay type: functional; in short: as §5
[13] = Resistance ratio of GI50 for human HepG2/ADR cells to GI50 for human HepG2 cells; assay type: functional; in short: as §5
HCT-116 [14] = test: Induction of apoptosis in human HCT116 cells assessed as early apoptotic cells at 1 uM after 12 hrs by annexin V-FITC/propidium iodide staining-based flow cytometric method (reference value: 0.47 to 1.19%); assay type: functional
HCT-116 [15] = test: Induction of apoptosis in human HCT116 cells assessed as late apoptotic cells at 1 uM after 12 hrs by annexin V-FITC/propidium iodide staining-based flow cytometric method (reference value: 0.34 to 0.81%); assay type: functional
HCT-116 [16] = test: Induction of apoptosis in human HCT116 cells assessed as viable cells at 1 uM after 12 hrs by annexin V-FITC/propidium iodide staining-based flow cytometric method (reference value: 97.60 to 98.95%); assay type: functional; settings: HCT-116, 12 h, read-out: Activity
HCT-116 [17] = test: Induction of apoptosis in human HCT116 cells assessed as early apoptotic cells at 3 uM after 12 hrs by annexin V-FITC/propidium iodide staining-based flow cytometric method (reference value: 0.47 to 1.19%); assay type: functional
HCT-116 [18] = test: Induction of apoptosis in human HCT116 cells assessed as late apoptotic cells at 3 uM after 12 hrs by annexin V-FITC/propidium iodide staining-based flow cytometric method (reference value: 0.34 to 0.81%); assay type: functional
HCT-116 [19] = test: Induction of apoptosis in human HCT116 cells assessed as viable cells at 3 uM after 12 hrs by annexin V-FITC/propidium iodide staining-based flow cytometric method (reference value: 97.60 to 98.95%); assay type: functional; settings: HCT-116, 12 h, read-out: Activity
HCT-116 [20] = test: Induction of apoptosis in human HCT116 cells assessed as early apoptotic cells at 9 uM after 12 hrs by annexin V-FITC/propidium iodide staining-based flow cytometric method (reference value: 0.47 to 1.19%); assay type: functional
HCT-116 [21] = test: Induction of apoptosis in human HCT116 cells assessed as late apoptotic cells at 9 uM after 12 hrs by annexin V-FITC/propidium iodide staining-based flow cytometric method (reference value: 0.34 to 0.81%); assay type: functional
HCT-116 [22] = test: Induction of apoptosis in human HCT116 cells assessed as viable cells at 9 uM after 12 hrs by annexin V-FITC/propidium iodide staining-based flow cytometric method (reference value: 97.60 to 98.95%); assay type: functional; settings: HCT-116, 12 h, read-out: Activity
HCT-116 [23] = test: Induction of apoptosis in human HCT116 cells after 12 hrs by annexin V-FITC/propidium iodide staining-based flow cytometric method; assay type: functional, cell-based
DNA [24] = test: Induction of unwinding effect of Escherichia coli supercoiled pBR322 DNA at 0.3 to 1.2 mg/L preincubated with DNA for 10 mins followed by excess calf thymus TOP1 addition and measured after 30 mins by agarose gel electrophoresis; assay type: nucleic-acid assay
In short: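 Supercoiled or relaxed pBR322 DNA was preincubated with ethidium bromide (0.3, 0.6, 1.2 mg/L, positive control) for 10 min at room temperature. Excess TOP1 was then added for 30 min at 37 °C. The reaction was stopped with SDS/proteinase K, run on 0.8% agarose in TBE at 4.6 V/cm for 1.5 h, then gel-red stained and UV imaged.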

[25] = molecular target: T1, Topoisomerase I (Bos taurus); settings: 0.2 to 1 uM

Row | Structure (SMILES) | inhibition [1] | inhibition [2] | inhibition [3] | Activity (DNA [4]) | Activity (DNA [5]) | GI50 (HCT-116 [6]) | GI50 (CCRF-CEM) | GI50 (A549) | GI50 (Huh-7) | GI50 (DU-145) | Activity (HCT-116 [14]) | Activity (HCT-116 [15]) | viability at 1 µM (HCT-116 [16]) | Activity (HCT-116 [17]) | Activity (HCT-116 [18]) | viability at 3 µM (HCT-116 [19]) | Activity (HCT-116 [20]) | Activity (HCT-116 [21]) | viability at 9 µM (HCT-116 [22]) | Activity (HCT-116 [23]) | also measured
1 | O=C1c2cccnc2C(=O)c2c1c(C(=O)OCCN1CCCC1)c1c(F)cccn21 | > 121% | Dose-dependent effect | 100% | inactive | inactive | 23 nM | 790 nM | 60 nM | 120 nM | 82 nM | 0.79% | 1.17% | 97.7% | 1.69% | 8.5% | 86% | 10.17% | 32.1% | 51.3% | Dose-dependent effect | GI50 (MCF7): 89 nM; GI50 (HepG2): 51 nM; GI50 (HCT-116 [7]): 150 nM; GI50 [8]: 2.94 µM; GI50 (NCI/ADR-RES): 97 nM; GI50 [9]: 380 nM; RatioGI50 [10]: 6.5; RatioGI50 [11]: 36.8; RatioGI50 [12]: 1.1; RatioGI50 [13]: 7.5
2 | CC[n+]1c(-c2ccccc2)c2cc(N)ccc2c2ccc(N)cc21 | – | – | – | – | – | – | – | – | – | – | – | – | – | – | – | – | – | – | – | – | Activity (DNA [24]): Active
3 | CC[C@@]1(O)C(=O)OCc2c1cc1n(c2=O)Cc2cc3ccccc3nc2-1 [CAMPTOTHECIN] | – | – | 58% | – | – | – | 2 nM | 3 nM | 6 nM | 19 nM | – | – | – | – | – | – | – | – | – | – | GI50 [8]: 7.53 µM; inhibition [25]: Active
4 | O=C1c2cccnc2C(=O)c2c1c(C(=O)OCCCN1CCCCC1)c1c(F)cccn21 | > 121% | Dose-dependent effect | 100% | inactive | inactive | 27 nM | 350 nM | 72 nM | 120 nM | 210 nM | 2.14% | 3.98% | 93.4% | 2.5% | 16.74% | 79% | 4.73% | 31.59% | 61.7% | Dose-dependent effect | –
5 | O=C1c2cccnc2C(=O)c2c1c(C(=O)OCCN1CCCCC1)c1c(F)cccn21 | > 121% | Dose-dependent effect | 100% | inactive | inactive | 25 nM | 380 nM | 290 nM | 59 nM | 91 nM | 2.12% | 2.39% | 95.2% | 1.26% | 10.47% | 86.9% | 2.47% | 38.17% | 57.1% | Dose-dependent effect | –
